Measured values taken from ChEMBL document CHEMBL3352466 (J Med Chem, 2014).
Activity calls are given as the source filed them. The rule behind the calls is not given here.

Legend:
A549 [1] = assay: Induction of apoptosis in human A549 cells assessed as viable cells level at 100 nM after 48 hrs by Annexin V-FITC/propidium iodide double staining based FACS method (reference value: 97.10%); assay type: functional
Outline: (§1)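 A549 cells given vehicle or 100 nM for 24 or 48 h, trypsinized, washed in ice-cold PBS, labelled with annexin V-FITC and propidium iodide 15 min at room temperature in the dark, then analysed by flow cytometry.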

Mus musculus [2] = assay: Toxicity in human HCT116 cells xenografted nu/nu mouse assessed as body weight changes at 10 mg/kg, iv qd for 7 days and then intraperitoneally once every day to the end; assay type: organism-based, HCT-116; set-up: dose 10 mg/kg, route intravenous; conditions: in vivo, 168 h
Outline: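 HCT116 xenografts were grown to about 200 mm3, then mice were randomized into groups (n = 8). Dosing was i.v. for 7 days, then i.p. once daily to the end. Vehicle was saline with 5% DMSO and 5% cremophor. Tumor growth and body weight were measured three times per week, and groups were compared by Student's t-test.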

[3] = molecular target: Cellular tumor antigen p53 (Homo sapiens) (UniProt P04637); assay: Activation of p53 Ser15 phosphorylation in human A549 cells at 100 nM after 0.5 to 4 hrs by Western blot method; assay type: cell-based
Sequence of Cellular tumor antigen p53 (Homo sapiens) (P04637 whole entry, looked up): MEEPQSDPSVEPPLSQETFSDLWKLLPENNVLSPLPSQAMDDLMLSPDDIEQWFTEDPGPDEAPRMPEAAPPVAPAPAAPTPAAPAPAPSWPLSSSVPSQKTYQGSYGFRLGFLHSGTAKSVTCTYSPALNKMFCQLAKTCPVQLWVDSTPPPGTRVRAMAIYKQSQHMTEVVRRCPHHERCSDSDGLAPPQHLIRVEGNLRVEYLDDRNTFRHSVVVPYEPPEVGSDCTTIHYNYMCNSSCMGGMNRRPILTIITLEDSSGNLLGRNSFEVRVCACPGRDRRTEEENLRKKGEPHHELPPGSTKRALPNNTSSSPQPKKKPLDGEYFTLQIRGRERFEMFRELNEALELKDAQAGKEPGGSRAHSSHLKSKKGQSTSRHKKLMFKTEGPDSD
Outline: (§2)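 A-549 cells exposed to 100 nM for the indicated times; whole-cell extracts immunoblotted with phospho-specific antibodies (p-ATM, p-ATR, p-Chk1, p-Chk2, p-H2AX, p-p53), with pan antibody to each protein and β-actin as loading controls.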

Mus musculus [4] = assay: Toxicity in BALB/c mouse assessed as kidney renal tubule regeneration at 30 to 300 mg/kg, ip administered as single dose measured after 15 days by histopathological analysis; assay type: organism-based; set-up: dose 30-300 mg/kg, route intraperitoneal; conditions: in vivo, 360 h
Outline: (§3)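 Male BALB/c mice, 8 weeks old, randomized into six groups (n = 10): single i.p. dose of 0 (vehicle), 30, 100, 200 or 300 mg/kg on day zero, or untreated normal control. Monitored for anaphylactic/allergic responses and body weight; at end, liver, lung, kidney and spleen formalin-fixed, paraffin-embedded, H&E-stained and graded histopathologically for lesions.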

Mus musculus [5] = assay: Toxicity in BALB/c mouse assessed as lung adenoma at 30 to 300 mg/kg, ip administered as single dose measured after 15 days by histopathological analysis; assay type: organism-based; set-up: dose 30-300 mg/kg, route intraperitoneal; conditions: in vivo, 360 h; outline: as §3
[6] = molecular target: T1, DNA topoisomerase 1 (Homo sapiens) (UniProt P11387); assay: Inhibition of human recombinant topoisomerase 1 at 100 nM preincubated for 20 mins before addition of supercoiled plasmid DNA by ethidium bromide dye based gel electrophoresis
T1 sequence (whole entry): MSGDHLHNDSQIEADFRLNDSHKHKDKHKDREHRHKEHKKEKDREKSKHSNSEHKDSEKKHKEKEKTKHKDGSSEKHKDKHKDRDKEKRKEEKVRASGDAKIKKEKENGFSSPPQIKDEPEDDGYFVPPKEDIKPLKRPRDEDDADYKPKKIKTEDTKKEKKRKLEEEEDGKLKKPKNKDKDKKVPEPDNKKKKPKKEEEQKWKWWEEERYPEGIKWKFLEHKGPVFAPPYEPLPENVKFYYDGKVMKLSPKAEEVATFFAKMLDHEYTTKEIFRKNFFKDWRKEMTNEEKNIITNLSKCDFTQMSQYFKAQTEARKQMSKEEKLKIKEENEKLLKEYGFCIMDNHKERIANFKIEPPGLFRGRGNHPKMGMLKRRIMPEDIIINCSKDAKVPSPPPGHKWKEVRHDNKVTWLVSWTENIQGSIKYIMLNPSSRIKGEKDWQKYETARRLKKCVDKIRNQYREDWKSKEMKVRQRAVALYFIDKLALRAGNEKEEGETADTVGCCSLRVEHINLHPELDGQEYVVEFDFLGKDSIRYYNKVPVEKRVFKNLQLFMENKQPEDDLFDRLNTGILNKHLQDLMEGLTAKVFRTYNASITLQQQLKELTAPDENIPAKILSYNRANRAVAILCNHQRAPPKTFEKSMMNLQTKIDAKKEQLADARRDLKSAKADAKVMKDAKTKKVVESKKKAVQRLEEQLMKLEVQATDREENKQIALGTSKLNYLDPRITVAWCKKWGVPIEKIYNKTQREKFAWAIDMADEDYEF
Outline: (§4)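 Purified recombinant human Topo I incubated with vehicle or compound, then with supercoiled plasmid DNA; products resolved on agarose gel and stained with ethidium bromide; SN38 (100 nM) positive control.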

Mus musculus [7] = assay: Toxicity in BALB/c mouse assessed as liver inflammatory cell infiltration at 30 to 300 mg/kg, ip administered as single dose measured after 15 days by histopathological analysis; assay type: organism-based; set-up: dose 30-300 mg/kg, route intraperitoneal; conditions: in vivo, 360 h; outline: as §3
A549 [8] = assay: Increase in FADD protein expression in human A549 cells at 100 nM by Western blot method; assay type: functional, cell-based
Outline: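 Whole-cell lysates from A-549 cells given 100 nM or vehicle for the indicated hours; apoptosis-related proteins detected by Western blotting.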

[9] = molecular target: Serine-protein kinase ATM (Homo sapiens) (UniProt Q13315); assay: Activation of ATM Ser1981 phosphorylation in human A549 cells at 100 nM after 0.5 hrs by Western blot method; assay type: cell-based; outline: as §2
Sequence of Serine-protein kinase ATM (Homo sapiens) (Q13315 whole entry): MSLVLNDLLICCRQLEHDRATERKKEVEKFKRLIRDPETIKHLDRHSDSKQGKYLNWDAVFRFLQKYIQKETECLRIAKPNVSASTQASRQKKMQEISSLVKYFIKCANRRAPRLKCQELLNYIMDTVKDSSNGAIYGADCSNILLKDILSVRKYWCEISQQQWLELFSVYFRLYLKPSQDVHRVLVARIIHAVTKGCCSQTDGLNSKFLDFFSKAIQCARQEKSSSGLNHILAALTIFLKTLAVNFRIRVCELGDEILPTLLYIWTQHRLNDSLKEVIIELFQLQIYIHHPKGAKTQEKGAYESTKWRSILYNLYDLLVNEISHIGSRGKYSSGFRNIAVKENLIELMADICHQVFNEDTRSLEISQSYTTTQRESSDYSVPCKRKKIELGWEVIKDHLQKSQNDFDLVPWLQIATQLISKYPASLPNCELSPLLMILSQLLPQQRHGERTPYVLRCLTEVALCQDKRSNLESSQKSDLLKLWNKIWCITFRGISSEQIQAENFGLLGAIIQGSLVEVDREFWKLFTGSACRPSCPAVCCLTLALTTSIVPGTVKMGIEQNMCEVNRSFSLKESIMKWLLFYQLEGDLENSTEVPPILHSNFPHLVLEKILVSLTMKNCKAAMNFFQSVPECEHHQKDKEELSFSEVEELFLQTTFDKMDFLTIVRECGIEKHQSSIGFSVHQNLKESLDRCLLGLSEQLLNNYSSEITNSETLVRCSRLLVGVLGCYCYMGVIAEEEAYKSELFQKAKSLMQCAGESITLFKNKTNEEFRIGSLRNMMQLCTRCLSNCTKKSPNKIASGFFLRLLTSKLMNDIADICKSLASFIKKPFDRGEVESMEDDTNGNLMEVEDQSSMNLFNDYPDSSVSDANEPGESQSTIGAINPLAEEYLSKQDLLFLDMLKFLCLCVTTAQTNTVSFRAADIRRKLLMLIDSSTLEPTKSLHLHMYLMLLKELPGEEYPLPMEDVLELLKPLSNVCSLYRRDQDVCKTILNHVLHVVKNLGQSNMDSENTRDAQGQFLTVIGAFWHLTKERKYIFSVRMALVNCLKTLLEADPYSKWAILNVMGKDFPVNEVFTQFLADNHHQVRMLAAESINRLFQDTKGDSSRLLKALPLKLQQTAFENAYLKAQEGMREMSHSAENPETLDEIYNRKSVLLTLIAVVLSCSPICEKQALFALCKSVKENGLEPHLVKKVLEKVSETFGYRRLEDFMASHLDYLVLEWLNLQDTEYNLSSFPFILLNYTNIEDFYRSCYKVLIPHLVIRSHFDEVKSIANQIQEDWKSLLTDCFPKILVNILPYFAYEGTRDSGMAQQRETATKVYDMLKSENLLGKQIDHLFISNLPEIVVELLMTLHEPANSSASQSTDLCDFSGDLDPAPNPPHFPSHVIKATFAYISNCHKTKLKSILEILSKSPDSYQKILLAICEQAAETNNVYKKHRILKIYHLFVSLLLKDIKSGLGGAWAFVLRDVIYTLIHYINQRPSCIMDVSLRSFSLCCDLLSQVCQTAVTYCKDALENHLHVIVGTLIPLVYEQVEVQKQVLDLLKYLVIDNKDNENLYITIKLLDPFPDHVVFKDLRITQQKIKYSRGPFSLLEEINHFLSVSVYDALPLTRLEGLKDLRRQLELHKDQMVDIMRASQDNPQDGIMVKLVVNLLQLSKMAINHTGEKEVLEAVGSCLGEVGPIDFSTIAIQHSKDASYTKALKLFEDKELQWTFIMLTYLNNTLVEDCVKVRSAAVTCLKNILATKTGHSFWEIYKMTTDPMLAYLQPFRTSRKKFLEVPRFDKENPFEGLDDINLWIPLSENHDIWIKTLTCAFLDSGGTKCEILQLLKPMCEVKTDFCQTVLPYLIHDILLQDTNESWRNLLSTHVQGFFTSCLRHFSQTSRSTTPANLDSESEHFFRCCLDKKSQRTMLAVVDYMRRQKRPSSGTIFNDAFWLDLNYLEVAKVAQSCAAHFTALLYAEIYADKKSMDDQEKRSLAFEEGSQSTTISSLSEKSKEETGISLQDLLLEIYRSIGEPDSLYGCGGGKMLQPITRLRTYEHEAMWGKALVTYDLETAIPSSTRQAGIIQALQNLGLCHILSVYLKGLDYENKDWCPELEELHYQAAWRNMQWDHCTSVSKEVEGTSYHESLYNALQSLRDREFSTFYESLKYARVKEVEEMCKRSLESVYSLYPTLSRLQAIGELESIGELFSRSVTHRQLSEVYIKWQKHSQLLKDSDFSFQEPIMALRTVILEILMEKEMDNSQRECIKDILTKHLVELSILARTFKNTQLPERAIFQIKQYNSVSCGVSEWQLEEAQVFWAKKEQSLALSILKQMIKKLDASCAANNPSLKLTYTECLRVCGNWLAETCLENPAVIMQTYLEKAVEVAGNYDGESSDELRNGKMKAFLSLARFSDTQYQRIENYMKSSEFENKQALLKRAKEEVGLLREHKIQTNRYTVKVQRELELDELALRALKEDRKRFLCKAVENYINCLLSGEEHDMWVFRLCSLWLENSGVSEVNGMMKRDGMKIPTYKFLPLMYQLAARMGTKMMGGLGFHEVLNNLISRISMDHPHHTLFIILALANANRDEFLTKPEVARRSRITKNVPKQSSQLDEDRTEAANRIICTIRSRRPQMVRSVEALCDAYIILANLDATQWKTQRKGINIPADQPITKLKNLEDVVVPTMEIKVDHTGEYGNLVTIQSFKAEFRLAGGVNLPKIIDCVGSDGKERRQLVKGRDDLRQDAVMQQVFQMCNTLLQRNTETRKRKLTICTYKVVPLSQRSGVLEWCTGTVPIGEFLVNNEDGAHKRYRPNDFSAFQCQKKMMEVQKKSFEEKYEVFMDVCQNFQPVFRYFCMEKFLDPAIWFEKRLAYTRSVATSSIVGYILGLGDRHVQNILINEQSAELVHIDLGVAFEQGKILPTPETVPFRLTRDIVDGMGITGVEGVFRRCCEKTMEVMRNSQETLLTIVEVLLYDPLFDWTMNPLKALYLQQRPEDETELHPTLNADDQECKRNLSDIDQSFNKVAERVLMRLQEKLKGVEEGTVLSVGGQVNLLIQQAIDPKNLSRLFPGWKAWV

HCT-116 = assay: Antitumor activity against human HCT116 cells xenografted in nu/nu mouse assessed as tumor regression at 10 mg/kg, iv qd for 7 days and then intraperitoneally once every day to the end; assay type: functional, organism-based; set-up: dose 10 mg/kg
Outline: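 HCT116 colorectal xenografts grown to about 200 mm3, mice randomized into four groups (n = 8): vehicle, 5 or 10 mg/kg QD (i.v. for 7 days, then i.p. daily to end), or 100 mg/kg QWK. Vehicle saline with 5% DMSO and 5% cremophor. Tumour growth and body weight measured three times weekly; complete regression counted; Student's t-test.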

Mus musculus [10] = assay: Toxicity in BALB/c mouse assessed as liver glycogen deposition at 30 to 300 mg/kg, ip administered as single dose measured after 15 days by histopathological analysis; assay type: organism-based; set-up: dose 30-300 mg/kg, route intraperitoneal; conditions: in vivo, 360 h; outline: as §3
[11] = molecular target: Serine-protein kinase ATM (Homo sapiens) (UniProt Q13315); assay: Induction of ATM activation in human A549 cells assessed as histone H2AX Ser139 phosphorylation at 100 nM after 0.5 to 4 hrs by Western blot method; assay type: cell-based; outline: as §2
A549 [12] = assay: Induction of apoptosis in human A549 cells assessed as caspase-8 activation at 100 nM after 12 to 48 hrs by Western blot method; assay type: functional, cell-based
Outline: (§5)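 A-549 cells treated with 100 nM for indicated times, then harvested and lysed; caspase cleavage determined by Western blot.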

A549 [13] = assay: Induction of apoptosis in human A549 cells assessed as early apoptosis cells level at 100 nM after 24 hrs by Annexin V-FITC/propidium iodide double staining based FACS method (reference value: 0.2%); assay type: functional; outline: as §1
[14] = molecular target: T1, DNA topoisomerase 1 (Homo sapiens); assay: Inhibition of topoisomerase 1 in human A549 cells assessed as reduction in relaxation of supercoiled DNA substrate at 30 to 100 nM incubated for 30 mins by ethidium bromide staining based gel electrophoresis; assay type: cell-based
Outline: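 A-549 cells treated with vehicle or 30, 100 nM for 1 h, then harvested for Topo I activity assay.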

A549 [15] = assay: Induction of apoptosis in human A549 cells assessed as caspase-9 activation at 100 nM after 12 to 48 hrs by Western blot method; assay type: functional, cell-based; outline: as §5
[16] = molecular target: T1, DNA topoisomerase 1 (Homo sapiens); assay: Inhibition of human recombinant topoisomerase 1 preincubated for 20 mins before addition of supercoiled plasmid DNA by ethidium bromide dye based gel electrophoresis; outline: as §4

CC[C@@]1(OC(=O)CN/C(Cc2ccc(OC)cc2)=N/S(=O)(=O)c2ccc(C)cc2)C(=O)OCc2c1cc1n(c2=O)Cc2cc3ccccc3nc2-1
Activity (A549 [1]): 56.8%
Activity (Mus musculus [2]): Non-toxic
Activity [3]: Active
Activity (Mus musculus [4]): Non-toxic
Activity (Mus musculus [5]): Non-toxic
inhibition [6]: Active
Activity (Mus musculus [7]): Non-toxic
Activity (A549 [8]): Active
Activity [9]: Active
inhibition (HCT-116): Active
Activity (Mus musculus [10]): Non-toxic
Activity [11]: Active
Activity (A549 [12]): Active
Activity (A549 [13]): 0.7%
inhibition [14]: Active
Activity (A549 [15]): Active
inhibition [16]: Dose-dependent effect
